Results published in ChEMBL document CHEMBL3297654, “Synthesis, antimicrobial and cytotoxic activities, and structure-activity relationships of gypsogenin derivatives against human cancer cells” (Eur J Med Chem, 2014).
≈ marks a conversion by molar mass, not a printed value. Calls of active or inactive are those of the source. The calls are words filed in the database; no cut-off is given here.

What was measured:
[1] = test system: HeLa; assay: Induction of necrosis in human HeLa cells at 20 uM after 48 hrs by Hoechst 33258/propidium iodide staining based phase contrast microscopic analysis; assay type: functional
Method in brief: (§1)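 Cells in 48-well plates treated with 0.5, 10, 20 or 40 µM for 24 and 48 h. Values are read at 48 h, 20 µM for test agents and 0.5 µM for controls. Staining is Hoechst 33258/propidium iodide double staining with fluorescence microscopy. Blue nuclei are viable or early-to-mid apoptotic, and pink nuclei are late apoptotic or necrotic. Apoptosis and necrosis are scored from chromatin condensation as % of cells. Cells are grown at 37 °C in 5% CO2 in RPMI, DMEM or McCoy's 5A with 10–15% heat-inactivated FCS.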

[2] = test system: Staphylococcus aureus; assay: Antimicrobial activity against Staphylococcus aureus ATCC 25923 assessed as zone of inhibition at 30 uL for 24 hrs at 37 degC by disk diffusion test; assay type: functional, organism-based
Method in brief: (§2)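 Compound (30 µL of a fresh 1000 µg/mL DMSO stock) goes into a 6 mm well cut in Mueller Hinton agar inoculated with 0.1 mL broth culture adjusted to 0.5 McFarland (about 1×10^8 cells/mL). Plates are incubated 24 h at 37 °C, then zone of inhibition diameter is measured in mm.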

[3] = test system: Cyberlindnera jadinii; assay: Antimicrobial activity against Candida utilis ATCC 9950 assessed as zone of inhibition at 30 uL for 24 hrs at 30 degC by disk diffusion test; assay type: functional, organism-based
Method in brief: (§3)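 Agar well diffusion on Mueller Hinton agar seeded with 0.1 mL broth culture (18–24 h), adjusted to 0.5 McFarland (about 1×10^8 bacteria or 1×10^6 yeast cells/mL). A 6 mm well is filled with 30 µL of compound from a fresh 1000 µg/mL DMSO stock. Plates are held at 30 °C for 24 h and inhibition zone diameter is read in mm.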

[4] = test system: Enterococcus faecalis; assay: Antimicrobial activity against Enterococcus faecalis ATCC 29212 assessed as zone of inhibition at 30 uL for 24 hrs at 37 degC by disk diffusion test; assay type: functional, organism-based; method in brief: as §2
[5] = test system: Klebsiella pneumoniae; assay: Antimicrobial activity against Klebsiella pneumoniae ATCC 13882 assessed as zone of inhibition at 30 uL for 24 hrs at 37 degC by disk diffusion test; assay type: functional, organism-based; method in brief: as §2
[6] = test system: HL-60; assay: Induction of necrosis in human HL60 cells at 20 uM after 48 hrs by Hoechst 33258/propidium iodide staining based phase contrast microscopic analysis; assay type: functional; method in brief: as §1
[7] = test system: HT-29; assay: Induction of necrosis in human HT-29 cells at 20 uM after 48 hrs by Hoechst 33258/propidium iodide staining based phase contrast microscopic analysis; assay type: functional; method in brief: as §1
[8] = test system: Caco-2; assay: Induction of necrosis in human Caco2 cells at 20 uM after 48 hrs by Hoechst 33258/propidium iodide staining based phase contrast microscopic analysis; assay type: functional; method in brief: as §1
[9] = test system: SAOS-2; assay: Induction of necrosis in human Saos2 cells at 20 uM after 48 hrs by Hoechst 33258/propidium iodide staining based […] microscopic analysis; assay type: functional; method in brief: as §1
[10] = test system: HL-60; assay: Induction of apoptosis in human HL60 cells at 20 uM after 48 hrs by Hoechst 33258/propidium iodide staining based phase contrast microscopic analysis; assay type: functional; method in brief: as §1
[11] = test system: Bacillus subtilis; assay: Antimicrobial activity against Bacillus subtilis ATCC 6633 for 24 hrs by microdillution method; assay type: functional
Method in brief: (§4)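 Broth microdilution. Compound is dissolved in DMSO (2 mg/mL) and diluted in Mueller Hinton broth as two-fold serial dilutions from 256 to 0.125 µg/mL. Bacteria are pre-grown in nutrient broth at 30 °C, and the final inoculum is about 10^6 cfu/mL. Tests are incubated 37 °C for 24 h. MIC is the lowest concentration giving complete inhibition. Streptomycin is the positive control.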

[12] = test system: HT-29; assay: Induction of apoptosis in human HT-29 cells at 20 uM after 48 hrs by Hoechst 33258/propidium iodide staining based phase contrast microscopic analysis; assay type: functional; method in brief: as §1
[13] = test system: MCF7; assay: Induction of necrosis in human MCF7 cells at 20 uM after 48 hrs by Hoechst 33258/propidium iodide staining based phase contrast microscopic analysis; assay type: functional; method in brief: as §1
[14] = test system: Micrococcus luteus; assay: Antimicrobial activity against Micrococcus luteus ATCC 9341 assessed as zone of inhibition at 30 uL for 24 hrs at 30 degC by disk diffusion test; assay type: functional, organism-based; method in brief: as §3
[15] = test system: Nakaseomyces glabratus; assay: Antimicrobial activity against Candida glabrata assessed as zone of inhibition at 30 uL for 24 hrs at 30 degC by disk diffusion test; assay type: functional, organism-based; method in brief: as §3
[16] = test system: MCF7; assay: Antiproliferative activity against human MCF7 cells after 24 and 72 hrs by MTT assay; assay type: functional, cell-based
Method in brief: (§5)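 ATCC human cell lines are kept in RPMI, DMEM or McCoy's 5A with 10–15% heat-inactivated FCS at 37 °C and 5% CO2. They are seeded at 1×10^4–1×10^5 cells/mL in 48-well plates and exposed to 0.5, 10, 20 or 40 µM. Viability is read by MTT (590 nm) at 24 and 72 h. Growth is expressed relative to untreated cells and IC50 is fitted, in triplicate.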

[17] = test system: Proteus vulgaris; assay: Antimicrobial activity against Proteus vulgaris ATCC 33420 assessed as zone of inhibition at 30 uL for 24 hrs at 37 degC by disk diffusion test; assay type: functional, organism-based; method in brief: as §2
[18] = test system: SAOS-2; assay: Induction of apoptosis in human Saos2 cells at 20 uM after 48 hrs by Hoechst 33258/propidium iodide staining based phase contrast microscopic analysis; assay type: functional; method in brief: as §1
[19] = test system: HL-60; assay: Antiproliferative activity against human HL60 cells after 24 and 72 hrs by MTT assay; assay type: functional, cell-based; method in brief: as §5
[20] = test system: MCF7; assay: Induction of apoptosis in human MCF7 cells at 20 uM after 48 hrs by Hoechst 33258/propidium iodide staining based phase contrast microscopic analysis; assay type: functional; method in brief: as §1
[21] = test system: Escherichia coli; assay: Antimicrobial activity against Escherichia coli ATCC 25922 assessed as zone of inhibition at 30 uL for 24 hrs at 37 degC by disk diffusion test; assay type: functional, organism-based; method in brief: as §2
[22] = test system: Candida tropicalis; assay: Antimicrobial activity against Candida tropicalis assessed as zone of inhibition at 30 uL for 24 hrs at 30 degC by disk diffusion test; assay type: functional, organism-based; method in brief: as §3
[23] = test system: Bacillus cereus; assay: Antimicrobial activity against Bacillus cereus ATCC 11778 for 24 hrs by microdillution method; assay type: functional; method in brief: as §4
[24] = test system: Staphylococcus epidermidis; assay: Antimicrobial activity against Staphylococcus epidermidis ATCC 12228 assessed as zone of inhibition at 30 uL for 24 hrs at 37 degC by disk diffusion test; assay type: functional, organism-based; method in brief: as §2
[25] = test system: Candida albicans; assay: Antimicrobial activity against Candida albicans ATCC 10231 assessed as zone of inhibition at 30 uL for 24 hrs at 30 degC by disk diffusion test; assay type: functional, organism-based; method in brief: as §3
[26] = test system: Salmonella typhimurium; assay: Antimicrobial activity against Salmonella typhimurium ATCC 14028 assessed as zone of inhibition at 30 uL for 24 hrs at 37 degC by disk diffusion test; assay type: functional, organism-based; settings: Salmonella enterica subsp. enterica serovar Typhimurium; method in brief: as §2
[27] = test system: HeLa; assay: Antiproliferative activity against human HeLa cells after 24 and 72 hrs by MTT assay; assay type: functional, cell-based; method in brief: as §5
[28] = test system: HT-29; assay: Antiproliferative activity against human HT-29 cells after 24 and 72 hrs by MTT assay; assay type: functional, cell-based; method in brief: as §5
[29] = test system: HeLa; assay: Induction of apoptosis in human HeLa cells at 20 uM after 48 hrs by Hoechst 33258/propidium iodide staining based phase contrast microscopic analysis; assay type: functional; method in brief: as §1
[30] = test system: Pseudomonas aeruginosa; assay: Antimicrobial activity against Pseudomonas aeruginosa ATCC 35032 assessed as zone of inhibition at 30 uL for 24 hrs at 37 degC by disk diffusion test; assay type: functional, organism-based; method in brief: as §2
[31] = test system: Bacillus subtilis; assay: Antimicrobial activity against Bacillus subtilis ATCC 6633 assessed as zone of inhibition at 30 uL for 24 hrs at 30 degC by disk diffusion test; assay type: functional; method in brief: as §3
[32] = Antiproliferative activity against human Saos2 cells after 24 and 72 hrs by MTT assay; assay type: functional, cell-based; settings: SAOS-2; method in brief: as §5
[33] = test system: Saccharomyces cerevisiae; assay: Antimicrobial activity against Saccharomyces cerevisiae ATCC 9763 assessed as zone of inhibition at 30 uL for 24 hrs at 30 degC by disk diffusion test; assay type: functional, organism-based; method in brief: as §3
[34] = test system: Caco-2; assay: Antiproliferative activity against human Caco2 cells after 24 and 72 hrs by MTT assay; assay type: functional, cell-based; method in brief: as §5
[35] = test system: Bacillus thuringiensis; assay: Antimicrobial activity against Bacillus thuringiensis for 24 hrs by microdillution method; assay type: functional; method in brief: as §4
[36] = test system: Bacillus cereus; assay: Antimicrobial activity against Bacillus cereus ATCC 11778 assessed as zone of inhibition at 30 uL for 24 hrs at 30 degC by disk diffusion test; assay type: functional; method in brief: as §3
[37] = test system: Bacillus thuringiensis; assay: Antimicrobial activity against Bacillus thuringiensis assessed as zone of inhibition at 30 uL for 24 hrs at 30 degC by disk diffusion test; assay type: functional; method in brief: as §3
[38] = test system: Caco-2; assay: Induction of apoptosis in human Caco2 cells at 20 uM after 48 hrs by Hoechst 33258/propidium iodide staining based phase contrast microscopic analysis; assay type: functional; method in brief: as §1

Compound | Activity [1] | diameter of the inhibition zone (DIZ) [2] | diameter of the inhibition zone (DIZ) [3] | diameter of the inhibition zone (DIZ) [4] | diameter of the inhibition zone (DIZ) [5] | Activity [6] | Activity [7] | Activity [8] | Activity [9] | Activity [10] | Activity [12] | Activity [13] | diameter of the inhibition zone (DIZ) [14] | diameter of the inhibition zone (DIZ) [15] | IC50 [16] | diameter of the inhibition zone (DIZ) [17] | Activity [18] | IC50 [19] | Activity [20] | diameter of the inhibition zone (DIZ) [21] | other results
CC(=O)O[C@H]1CC[C@]2(C)[C@H]3CC=C4[C@@H]5CC(C)(C)CC[C@]5(C(=O)O)CC[C@@]4(C)[C@]3(C)CC[C@H]2[C@]1(C)/C=N/NC(N)=S | 65% | inactive | inactive | inactive | inactive | 67% | 26% | 29% | 61% | 2% | 3% | 63% | inactive | inactive | 7.5 µM | inactive | 2% | 12.8 µM | 6% | inactive | MIC ([11]; ATCC 6633, 24 h): 32 µg/mL (≈ 54.6 µM); diameter of the inhibition zone (DIZ) [22]: inactive; MIC ([23]; ATCC 11778, 24 h): 32 µg/mL (≈ 54.6 µM); diameter of the inhibition zone (DIZ) [24]: inactive; diameter of the inhibition zone (DIZ) [25]: inactive; diameter of the inhibition zone (DIZ) [26]: inactive; IC50 [27]: 110 µM; IC50 [28]: 13.3 µM; Activity [29]: 2%; diameter of the inhibition zone (DIZ) [30]: inactive; diameter of the inhibition zone (DIZ) [31]: 14 mm; IC50 [32]: 10.1 µM; diameter of the inhibition zone (DIZ) [33]: inactive; IC50 [34]: 30.4 µM; MIC [35]: 32 µg/mL (≈ 54.6 µM); diameter of the inhibition zone (DIZ) [36]: 14 mm; diameter of the inhibition zone (DIZ) [37]: 14 mm; Activity [38]: 3%
CC(=O)O[C@H]1CC[C@]2(C)[C@H]3CC=C4[C@@H]5CC(C)(C)CC[C@]5(C(=O)OCc5ccccc5)CC[C@@]4(C)[C@]3(C)CC[C@H]2[C@]1(C)C=O | 68% | inactive | inactive | inactive | inactive | 51% | 29% | 37% | 45% | 3% | 0.7% | 36% | inactive | inactive | 65.2 µM | inactive | 0% | 6.74 µM | 5% | inactive | MIC [11]: inactive; diameter of the inhibition zone (DIZ) [22]: inactive; MIC [23]: inactive; diameter of the inhibition zone (DIZ) [24]: inactive; diameter of the inhibition zone (DIZ) [25]: inactive; diameter of the inhibition zone (DIZ) [26]: inactive; IC50 [27]: 287 µM; IC50 [28]: 10.3 µM; Activity [29]: 2%; diameter of the inhibition zone (DIZ) [30]: inactive; diameter of the inhibition zone (DIZ) [31]: inactive; IC50 [32]: 10.7 µM; diameter of the inhibition zone (DIZ) [33]: inactive; IC50 [34]: 51.1 µM; MIC [35]: inactive; diameter of the inhibition zone (DIZ) [36]: inactive; diameter of the inhibition zone (DIZ) [37]: inactive; Activity [38]: 1%
